Test results taken from ChEMBL document CHEMBL1629511, “Naphthylchalcones induce apoptosis and caspase activation in a leukemia cell line: The relationship between mitochondrial damage, oxidative stress, and cell death” (Bioorg Med Chem, 2010).
Active and inactive are the calls of the source. The calls are words filed in the database; no cut-off is given here.

Assays:
L1210 [1] = assay: Induction of apoptosis in mouse L1210 cells assessed as increase in GSH level at IC50 concentration measured after 24 hrs; format: functional, cell-based
Procedure, shortened: (§1)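 Homogenates came from 3 × 10⁶ L1210 cells after 24 h treatment (phosphate/NaCl/Triton lysis, sonication, 10,000 rpm spin). Total glutathione was measured by the glutathione reductase recycling method (50 µg protein, 75 µM DTNB, 120 µM NADPH, 4 U/ml GR) at 405 nm against a GSH standard. GSSG = (TG − GSH)/2. Values were protein-normalized and given as % of control.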

L1210 [2] = assay: Cytotoxicity against mouse L1210 cells after 24 hrs by MTT assay; format: functional, cell-based; settings: L1210, 24 h
Procedure, shortened: (§2)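 MTT assay on L1210 or CEM cells grown in DMEM with 10% heat-inactivated FBS. Cells were seeded at 1 × 10⁵/well for 24 h or 5 × 10⁴/well for 48 h, in triplicate, with 1–100 µM compound (DMSO ≤1%). MTT was added for 2 h at 37 °C, formazan dissolved in DMSO, and A540 read. IC50 came from a Hill concentration–response fit.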

L1210 [3] = assay: Cytotoxicity against mouse L1210 cells after 48 hrs by MTT assay; format: functional, cell-based; settings: L1210, 48 h; procedure, shortened: as §2
L1210 [4] = assay: Cytotoxicity against mouse L1210 cells after 72 hrs by MTT assay; format: functional, cell-based; settings: L1210, 72 h
CCRF-CEM [5] = assay: Cytotoxicity against human CEM cells after 24 hrs by MTT assay; format: functional, cell-based; procedure, shortened: as §2
CCRF-CEM [6] = assay: Cytotoxicity against human CEM cells after 48 hrs by MTT assay; format: functional, cell-based; procedure, shortened: as §2
CCRF-CEM [7] = assay: Cytotoxicity against human CEM cells after 72 hrs by MTT assay; format: functional, cell-based
L1210 [8] = assay: Induction of apoptosis in mouse L1210 cells assessed as DNA fragmentation at IC50 concentration after 24 hrs by agarose gel electrophoresis analysis; format: functional, cell-based
Procedure, shortened: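 3 × 10⁶ L1210 cells were treated for 24 h, washed with cold PBS, then lysed in EDTA/Tris pH 8.0/NP-40/proteinase K buffer at 50 °C for 2 h. DNA was ethanol-precipitated, washed, treated with RNase A at 37 °C for 1 h and resolved by agarose gel electrophoresis beside a size standard.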

L1210 [9] = assay: Induction of apoptosis in mouse L1210 cells assessed as increase in caspase 3 activity at IC50 concentration after 2 to 4 hrs; format: functional, cell-based
Procedure, shortened: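 3 × 10⁶ L1210 cells were treated for 2 or 4 h at 37 °C, then lysed in HEPES pH 7.4 buffer with protease inhibitors, CHAPS and DTT. Extract (50 µg protein) was incubated with 10 µM Ac-DEVD-AMC for 2 h at 37 °C. AMC fluorescence was read at ex 380/em 465 nm, blank-subtracted, and expressed per hour per µg protein (Lowry).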

L1210 [10] = assay: Induction of lipid peroxidation in mouse L1210 cells at IC50 concentration after 24 hrs by TBARS method; format: functional, cell-based
Procedure, shortened: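 Homogenates came from 4 × 10⁶ L1210 cells after 24 h treatment. 400 µg protein was mixed with 60 mM Tris–HCl pH 7.4, 0.1 mM DPTA, TCA and 0.73% TBA, boiled 2 h, cooled and centrifuged. A535 was converted to nmol TBARS per µg protein using the MDA extinction coefficient.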

L1210 [11] = assay: Cytotoxicity against mouse L1210 cells after 24 hrs by MTT assay in presence of catalase; format: functional, cell-based; settings: L1210, 24 h
Procedure, shortened: (§3)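 L1210 cells at 1 × 10⁵/well were exposed for 24 h to 1–100 µM compound together with catalase 5000 U/ml, SOD 250 U/ml or Trolox 200 µM. Additive-only controls were run in parallel. Viability was read by MTT (2 h, formazan in DMSO, A540) in triplicate.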

L1210 [12] = assay: Cytotoxicity against mouse L1210 cells after 24 hrs by MTT assay in presence of superoxide dismutase; format: functional, cell-based; settings: L1210, 24 h; procedure, shortened: as §3
L1210 [13] = assay: Cytotoxicity against mouse L1210 cells after 24 hrs by MTT assay in presence of Trolox; format: functional, cell-based; settings: L1210, 24 h; procedure, shortened: as §3
L1210 [14] = assay: Induction of apoptosis in mouse L1210 cells assessed as decrease in mitochondrial membrane potential at IC50 concentration after 4 hrs using JC-1 staining by spectrofluorimetric analysis; format: functional, cell-based
Procedure, shortened: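 L1210 cells at 5 × 10⁵/well were treated for 4 h, then stained with JC-1 (10 µg/ml) for 20 min at 37 °C, washed and resuspended in PBS. Fluorescence was read with excitation at 488 nm and emission at 590/527 nm. The red/green ratio is expressed relative to control (100%).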

L1210 [15] = assay: Induction of apoptosis in mouse L1210 cells assessed as decrease in intracellular ATP concentration at IC50 concentration measured up to 24 hrs; format: functional, cell-based
Procedure, shortened: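 Intracellular ATP: 1 × 10⁶ L1210 cells were treated for up to 24 h. Extracts were made in 1.25% trichloroacetic acid, kept on ice 30 min, neutralized with 1 M Tris–acetate pH 7.5 and centrifuged. Luciferin–luciferase bioluminescence was read and normalized to the cell death percentage over the incubation.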

L1210 [16] = assay: Induction of apoptosis in mouse L1210 cells assessed as increase in glutathione peroxidase activity at IC50 concentration measured after 24 hrs; format: functional, cell-based
Procedure, shortened: (§4)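 Homogenates came from 6 × 10⁶ L1210 cells after 24 h treatment. GPx was measured with 150 µg protein as NADPH loss at 340 nm. Catalase followed Aebi with 60 µg protein. GST was measured as the GSH–CDNB conjugate at 340 nm. Activities were protein-normalized and given as % of control.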

L1210 [17] = assay: Induction of apoptosis in mouse L1210 cells assessed as increase in glutathione S-transferase activity at IC50 concentration measured after 24 hrs; format: functional, cell-based; procedure, shortened: as §4
L1210 [18] = assay: Induction of apoptosis in mouse L1210 cells assessed as increase in glutathione reductase activity at IC50 concentration measured after 24 hrs; format: functional, cell-based
L1210 [19] = assay: Induction of apoptosis in mouse L1210 cells assessed as increase in catalase activity at IC50 concentration measured after 24 hrs; format: functional, cell-based; procedure, shortened: as §4
L1210 [20] = assay: Induction of apoptosis in mouse L1210 cells assessed as increase in GSSG level at IC50 concentration measured after 24 hrs; format: functional, cell-based; procedure, shortened: as §1
L1210 [21] = assay: Induction of apoptosis in mouse L1210 cells assessed as increase in total glutathione level at IC50 concentration measured after 24 hrs; format: functional, cell-based; procedure, shortened: as §1
L1210 [22] = assay: Induction of ROS production in mouse L1210 cells at IC50 concentration after 4 hrs

Compound	Activity (L1210 [1])	IC50 (L1210 [2]) [µM]	IC50 (L1210 [3]) [µM]	IC50 (L1210 [4]) [µM]	IC50 (CCRF-CEM [5]) [µM]	IC50 (CCRF-CEM [6]) [µM]	IC50 (CCRF-CEM [7]) [µM]	Activity (L1210 [8])	Activity (L1210 [9])	Activity (L1210 [10])	IC50 (L1210 [11]) [µM]	IC50 (L1210 [12]) [µM]	IC50 (L1210 [13]) [µM]	Activity (L1210 [14])	Activity (L1210 [15])	Activity (L1210 [16])	Activity (L1210 [17])	Activity (L1210 [18])	Activity (L1210 [19])	Activity (L1210 [20])	other results
O=C(/C=C/c1ccccc1)c1ccc2ccccc2c1	Active	37	20	17	12	14	5	Active	Active	Active	58	31	39	inactive	Active	Active	Active	Active	inactive	Active	Activity (L1210 [21]): Active; Activity (L1210 [22]): Active
O=C(/C=C/c1cccc([N+](=O)[O-])c1)c1ccc2ccccc2c1	inactive	24	13	14	11	11	4	Active	Active	Active	45	20	20	Active	Active	Active	Active	Active	inactive	Active	Activity (L1210 [21]): Active; Activity (L1210 [22]): Active
O=C(/C=C/c1cccc(Cl)c1)c1ccc2ccccc2c1	inactive	38	23	10	11	12	6	Active	Active	Active	51	30	34	Active	Active	Active	Active	Active	inactive	Active	Activity (L1210 [21]): Active; Activity (L1210 [22]): Active
